Assay results taken from ChEMBL document CHEMBL1158500, “Synthesis and biological evaluation of new potential inhibitors of N-acylethanolamine hydrolyzing acid amidase” (Bioorg Med Chem Lett, 2010).
Calls of active or inactive are those of the source. The calls are words filed in the database; no cut-off is given here.

Columns and labels:
[1] = target: T1, N-acylethanolamine-hydrolyzing acid amidase (Homo sapiens) (UniProt Q02083); assay: Inhibition of human recombinant NAAA expressed in human HEK293 cells assessed as conversion of [1,2-14C]palmitoylethanolamine to [1,2-14C]ethanolamine at 50 uM by liquid scintillation counting; assay type: cell-based
T1 sequence (whole entry): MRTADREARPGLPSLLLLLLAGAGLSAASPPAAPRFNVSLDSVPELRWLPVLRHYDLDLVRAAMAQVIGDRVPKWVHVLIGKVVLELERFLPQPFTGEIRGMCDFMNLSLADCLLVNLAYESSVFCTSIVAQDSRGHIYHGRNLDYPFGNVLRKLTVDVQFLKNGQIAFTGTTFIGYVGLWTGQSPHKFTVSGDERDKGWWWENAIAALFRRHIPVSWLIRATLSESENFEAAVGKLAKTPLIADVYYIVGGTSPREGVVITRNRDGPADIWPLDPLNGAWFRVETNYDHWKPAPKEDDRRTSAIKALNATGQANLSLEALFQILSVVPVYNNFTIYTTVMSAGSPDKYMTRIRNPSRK

[2] = target: T2, N-acylethanolamine-hydrolyzing acid amidase (Homo sapiens, UniProt Q02083); assay: Inhibition of NAAA
T2 sequence (Q02083 whole entry): T1 sequence (whole entry)

[3] = target: T3, Fatty-acid amide hydrolase 1 (Homo sapiens) (UniProt O00519); assay: Inhibition of FAAH up to 50 uM
T3 sequence (whole entry): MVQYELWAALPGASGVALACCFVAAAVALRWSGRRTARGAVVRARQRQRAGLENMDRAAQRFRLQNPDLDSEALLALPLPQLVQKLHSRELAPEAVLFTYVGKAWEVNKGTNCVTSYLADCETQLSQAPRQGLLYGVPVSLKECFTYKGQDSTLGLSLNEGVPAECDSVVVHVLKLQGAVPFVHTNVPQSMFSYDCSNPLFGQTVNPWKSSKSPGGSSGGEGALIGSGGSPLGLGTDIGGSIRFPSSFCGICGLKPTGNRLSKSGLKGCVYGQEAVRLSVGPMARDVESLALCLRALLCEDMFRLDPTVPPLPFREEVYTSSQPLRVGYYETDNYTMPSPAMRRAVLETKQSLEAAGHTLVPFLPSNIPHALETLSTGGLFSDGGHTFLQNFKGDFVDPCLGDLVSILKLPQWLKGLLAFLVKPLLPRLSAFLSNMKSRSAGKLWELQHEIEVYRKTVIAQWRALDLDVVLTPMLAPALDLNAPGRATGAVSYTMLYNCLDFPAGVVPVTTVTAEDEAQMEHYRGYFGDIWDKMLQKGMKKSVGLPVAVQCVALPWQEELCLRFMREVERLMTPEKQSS

[4] = target: T2, N-acylethanolamine-hydrolyzing acid amidase; assay: Inhibition of human recombinant NAAA expressed in human HEK293 cells assessed as conversion of [1,2-14C]palmitoylethanolamine to [1,2-14C]ethanolamine by liquid scintillation counting
[5] = target: Transient receptor potential cation channel subfamily V member 1 (Homo sapiens) (UniProt Q8NER1); assay: Inhibition of human TRPV1 expressed in HEK293 cells up to 50 uM; assay type: cell-based
[6] = target: Cannabinoid receptor 1 (Homo sapiens) (UniProt P21554); assay: Displacement of [3H]CP-55940 from human recombinant CB1 receptor expressed in HEK293 cells up to 50 uM after 90 mins; assay type: cell-based
[7] = target: T1, N-acylethanolamine-hydrolyzing acid amidase (Homo sapiens); assay: Inhibition of NAAH in human intact HEK293 assessed as N-palmitoylethanolamine level by LC-APCI-MS analysis; assay type: cell-based
Outline: (§1)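 Intact HEK-NAAA cells (HEK-293 stably overexpressing human NAAA) were treated. Cellular PEA, AEA, OEA and 2-arachidonoylglycerol were quantified by isotope-dilution liquid chromatography–mass spectrometry and expressed as pmol/mg lipid.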

[8] = target: T3, Fatty-acid amide hydrolase 1 (Homo sapiens); assay: Inhibition of FAAH in human intact HEK293 assessed as anandamide level by LC-APCI-MS analysis; assay type: cell-based; outline: as §1
[9] = target: Cannabinoid receptor 1 (Homo sapiens) (UniProt P21554); assay: Inhibition of CB1 receptor in intact human HEK293 cells assessed as 2-arachidonoylglycerol level by LC-APCI-MS analysis; assay type: cell-based; outline: as §1
[10] = target: Peroxisome proliferator-activated receptor (Homo sapiens) (UniProt P37231+Q07869+Q03181); assay: Inhibition of PPAR in intact human HEK293 cells assessed as N-oleoylethanolamine level by LC-APCI-MS analysis; assay type: cell-based; outline: as §1
[11] = target: T1, N-acylethanolamine-hydrolyzing acid amidase (Homo sapiens); assay: Competitive inhibition of human recombinant NAAA expressed in human HEK293 cells assessed as conversion of [1,2-14C]palmitoylethanolamine to [1,2-14C]ethanolamine by Lineweaver-Burke plot analysis; assay type: cell-based
[12] = target: Cannabinoid receptor 2 (Homo sapiens) (UniProt P34972); assay: Displacement of [3H]CP-55940 from human recombinant CB2 receptor expressed in HEK293 cells up to 50 uM after 90 mins; assay type: cell-based

For CCCCCCCCCCCCCCCC(=O)NN1CCN(c2ccc(Cl)cc2)CC1, the inhibition [1] was “inactive”.

In the case of CCCCCCCCCCCCCCCNC(=O)CCO, the IC50 [2] is reported as 32 µM.

In the case of CCCCCCCCCCCCCCCC(=O)OC1CCCC1 [CYCLOPENTYL PALMITATE], the Activity [3] is reported as “inactive”, the IC50 [4] is reported as 10 µM and the Activity [5] is reported as “inactive”. The Activity [6] was “inactive”, the Activity [7] was “Active” and the Activity [8] was “inactive”. The Activity [9] was “inactive”, the Activity [10] was “inactive” and the Activity [11] was “Active”. For the same compound, the inhibition [1] was 85% and the Activity [12] was “inactive”.

CCCCCCCCCCCCCCCCNC(=O)c1ccc([N+](=O)[O-])cc1 gave an inhibition [1] of 4%.

For CCCCCCCCCCCCCCCCOC(=O)NC1CCCCC1, the inhibition [1] was “inactive”.

For CCCCCCCCCCCCCCCCC(=O)OC1CCCC1, the inhibition [1] was “inactive”.

CCCCCCCCCCCCCCCCOC(=O)CC [HEXADECYLPROPIONATE] was tested, and the IC50 [2] was 54 µM.

For CCCCCCCCCCCCCCCCNC(=O)C1CCCC1, the inhibition [1] was 8%.

For CCCCCCCCCCCCCCCC(=O)NN1CCN(c2ccc(C)c(C)c2)CC1, the inhibition [1] was “inactive”.

Compound CCCCCCCCCCCCCCC(=O)OC1CCCC1 has an inhibition [1] of 25%.

In the case of CCCCCCCCCCCCCCCCNC(=O)c1ccc(OC)cc1, the inhibition [1] is reported as “inactive”.

For CCCCCCCCCCCCCCC(=O)OC1CCCCC1, the inhibition [1] was 28%.

For CCCCCCCCCCCCCCC(=O)OC1CCC1, the inhibition [1] was 29%.

CCCCCCCCCCCCCCCC(=O)OC1CCC1 was tested, and the inhibition [1] was 41%.

For CCCCCCCCCCCCCCCC(=O)Oc1ccc(OC)cc1, the inhibition [1] was “inactive”.

Work on CCCCCCCCCCCCCCCC(=O)OC1CCCCC1 yielded an inhibition [1] of 18%.

For CCCCCCCCCCCCCCCC(=O)Nc1ccc(OC)cc1, the inhibition [1] was “inactive”.

In the case of CCCCCCCCCCCCCCCC(=O)NCCc1ccc(OC)cc1, the inhibition [1] is reported as “inactive”.

For CCCCCCCCCCCCCCCCC(=O)OC1CCC1, the inhibition [1] was “inactive”.

In the case of CCCCCCCCCCCCCCCC(=O)NC1CCN(Cc2ccccc2)CC1, the inhibition [1] is reported as “inactive”.

CCCCCCCCCCCCCCCC(=O)Nc1ccc([N+](=O)[O-])cc1 was tested, and the inhibition [1] was 15%.

With CCCCCCCCCCCCCCCCOC(=O)Nc1ccc(OC)cc1 the inhibition [1] was “inactive”.

For CCCCCCCCCCCCCCCC(=O)NN1CCN(c2ccc(F)cc2)CC1, the inhibition [1] was “inactive”.

CCCCCCCCCCCCCCCCOC(=O)c1ccc([N+](=O)[O-])cc1 was tested, and the inhibition [1] was 26%.

For CCCCCCCCCCCCCCCNC(=O)c1ccccc1, the IC50 [2] was 8.3 µM.

With CCCCCCCCCCCCCCCNC(=O)C1CCCCC1 [CYCLOHEXANECARBOXYLIC ACID PENTADECYLAMIDE] the IC50 [4] was 17 µM.

In the case of CCCCCCCCCCCCCCCC(=O)NCCc1cc(OC)cc(OC)c1, the inhibition [1] is reported as “inactive”.

For CCCCCCCCCCCCCCCC(=O)NN1CCN(c2cc(C)ccc2C)CC1, the inhibition [1] was “inactive”.

CCCCCCCCCCCCCCCCOC(=O)C1CCCC1 was tested, and the inhibition [1] was 17%.

In the case of CCCCCCCCCCCCCCCCC(=O)OC1CCCCC1, the inhibition [1] is reported as “inactive”.

With CCCCCCCCCCCCCCCCOC(=O)c1ccc(OC)cc1 the inhibition [1] was “inactive”.
